# Screening results deposited in PubChem BioAssay by several laboratories.
# In the library only some 4.7% were active in any assay of this set; here they are far more common.
# MPTP inh = blocks calcium-induced mitochondrial swelling. isolated mouse mitochondria, Ca2+ swelling absorbance, 30 min. inhibition, % at 10 µM. hit rate 1.4% among 360,000;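 active means inhibition of 50% or more, scaled per plate between neutral and stimulator controls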;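 further: 0% = DMSO wells given calcium and 100% = 1 mM EGTA wells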
# SKN-1 inh = inhibitors of C. elegans SKN-1; C. elegans VP596 Pgst-4::GFP/RFP ratio, acrylamide-induced, 24 h; hit rate 0.49% among 360,000; inhibition, % at 21.8 µM;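 active means interference check ratio from 0.5 to 1.5 plus GFP to RFP signal ratio inhibition reaching or exceeding a fixed threshold, cut at about 30% in these data, passing the limit was not always enough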
# NR3A LBD binder = modulates the human NR3A ligand-binding domain; NR3A LBD differential scanning fluorimetry, Tm shift; 0% = protein alone, 100% = glycine-bound protein; Tm shift relative to glycine control, % at 25 µM; hit rate 2.5% among 340,000; AID 1259313;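 active means melting temperature shift of at least 10% of the positive control shift, at one fixed dose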
# MT1-MMP act inh = blocks activation of human MT1-MMP; GFP/RFP ratio change, % at 20 µM; HT1080 RFP-PRO-GFP cells, GFP/RFP ratio fluorescence, overnight; percent of plate control window, DMSO zero; P50281; hit rate 0.061% among 360,000;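 active means GFP/RFP ratio change of at least 30% with cell ATP level not reduced by more than half and red fluorescence within 50% of control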
#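 Assay system – RFP-PRO-GFP reporter HT1080 cells · Compound dosing – single dose of 20 µM compound, 1% DMSO final · Incubation – overnight compound exposure at 37 °C · Measure – GFP/RFP fluorescence ratio · Benchmarks – DMSO wells and RFP-L50D-GFP cells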
# ADAM10 inh = inhibitors of human ADAM10 | O14672 | recombinant ADAM10, EDANS/DABCYL FRET peptide cleavage, 3 h | inhibition, % at 7 µM | hit rate 0.62% among 370,000;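 active means inhibition above a per-campaign cutoff equal to the mean of compounds falling between control-based bounds plus 3 SD, cut at about 20% in these data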;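 further: 0% = DMSO wells while the 100% control is not disclosed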
# ADAM17 inh = ADAM17 inhibition, QFRET primary screen; P78536; recombinant ADAM17, EDANS/DABCYL FRET peptide cleavage; inhibition, % at 6.95 µM; hit rate 0.83% among 370,000; AID 720648;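 active means inhibition above the mean of compounds lying between control limits plus 3 SD, set per campaign, cut at about 8.5% in these data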;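 further: 0% = DMSO-only wells as the low control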
# Target sequence (P78536 215-824 limits assumed): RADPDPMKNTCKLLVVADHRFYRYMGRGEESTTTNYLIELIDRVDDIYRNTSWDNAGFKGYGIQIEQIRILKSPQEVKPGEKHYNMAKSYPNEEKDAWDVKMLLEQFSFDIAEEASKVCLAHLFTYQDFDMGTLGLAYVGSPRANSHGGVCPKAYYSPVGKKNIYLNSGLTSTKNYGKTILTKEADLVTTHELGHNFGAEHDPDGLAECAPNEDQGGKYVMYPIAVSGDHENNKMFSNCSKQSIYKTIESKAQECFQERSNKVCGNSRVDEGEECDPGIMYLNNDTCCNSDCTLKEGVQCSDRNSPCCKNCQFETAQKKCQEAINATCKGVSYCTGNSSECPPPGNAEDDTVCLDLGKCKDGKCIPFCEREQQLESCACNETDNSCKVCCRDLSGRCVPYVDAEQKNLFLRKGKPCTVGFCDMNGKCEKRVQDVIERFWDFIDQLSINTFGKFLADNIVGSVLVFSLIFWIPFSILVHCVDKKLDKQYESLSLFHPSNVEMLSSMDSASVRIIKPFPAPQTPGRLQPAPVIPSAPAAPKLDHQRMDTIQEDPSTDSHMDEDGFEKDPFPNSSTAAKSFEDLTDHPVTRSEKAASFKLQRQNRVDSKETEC
# ADAM10 counter = counter-screen for ADAM17 exosite inhibitors: inhibitors of human ADAM10 | inhibition, % at 6.95 µM | AID 743256 | hit rate 47% among 2,900 | shares compounds with ADAM17 inh | recombinant ADAM10, EDANS/DABCYL FRET peptide cleavage, 3 h;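 active means mean inhibition over the triplicate runs exceeds the activity threshold set in the earlier primary screen, cut at about 20% in these data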;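 further: 0% = DMSO wells and 100% = marimastat wells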
# ADAM17 confirm = confirmation of inhibitors of human ADAM17. hit rate 65% among 2,900. AID 743257. recombinant ADAM17, EDANS/DABCYL QFRET peptide cleavage. shares compounds with ADAM17 inh. inhibition, % at 6.95 µM;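 active means mean inhibition across replicates above the hit cutoff set in the primary screen, cut at about 8.5% in these data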;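 further: 0% = DMSO wells and 100% = marimastat wells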
# An asterisk follows results filed as active; . = no result given.
SMILES,MPTP inh,SKN-1 inh,NR3A LBD binder,MT1-MMP act inh,ADAM10 inh,ADAM17 inh,ADAM10 counter,ADAM17 confirm
O=C(/C=C/c1cccc([N+](=O)[O-])c1)NCc1ccccc1,-1.2,4.3,6.0,0.8,-3.0,3.3,.,.
O=c1[nH]c(/C(Cl)=C/c2c(F)cccc2Cl)nc2cc(Cl)ccc12,-11.1,10.9,-0.8,-0.2,2.1,1.2,.,.
O=C(NC1=NCCS1)c1cc(-c2cccc(Br)c2)nc2ccccc12,0.4,14.1,7.1,1.0,15.3,9.1*,14.5,9.3*
COc1cccc(C2CCCN2Cc2nc(CCC(C)C)no2)c1 (configuration not stated),1.5,3.3,1.3,2.7,0.4,-7.3,.,.
CCC(C)[C@H](NC(=O)[C@@H]1CSC2c3ccccc3C(=O)N21)C(=O)NCc1ccco1 (some centres not stated),-0.7,10.7,-1.1,-3.1,-0.6,0.7,.,.
Cc1ccc(NC2=C(Cl)C(=O)OC2OC(=O)c2ccco2)cc1C (configuration not stated),1.8,6.3,0.7,0.1,10.6,8.1,.,.
CCOc1ccc(CCNC(=O)CN2C(=O)c3cccnc3Oc3ccc(Cl)cc32)cc1,-1.0,7.5,3.7,-6.5,3.4,11.0*,21.1*,18.6*
COc1cccc(CN(C)C(=O)c2cc(COc3ccc(-n4cncn4)cc3)on2)c1,31.4,-19.0,1.4,0.5,7.8,8.7*,3.1,4.4
COC(=O)[C@]12C[C@H](CC(=O)NCCCCc3ccccc3)C(=O)N(Cc3cccc4ccccc34)C1=C[C@H](C(C)C)O[C@@H]2C1CC1,.,.,.,.,6.1,9.6*,12.3,11.6*
CCOC(=O)CC1(C)Oc2ccccc2N1S(=O)(=O)c1ccc(C)cc1 (configuration not stated),1.0,0.7,.,4.5,14.1,9.9*,8.4,5.8
COc1ccc(NC(=O)c2ccc3c(c2)NC(=O)CS3)cc1,-0.6,8.4,2.2,2.7,4.5,9.5*,9.4,6.3
CCn1cc(/C=C(\NC(=O)c2ccc(OC)cc2)C(=O)N2CCN(C)CC2)c2ccccc21,-1.0,19.8,0.1,2.6,-6.3,-0.9,.,.
CCCCN1C(=O)/C(=C/C=C2\SCCN2C)SC1=S,1.1,47.7*,-6.4,-102.9,15.2,12.0*,24.5*,15.7*
COc1ccc(S(=O)(=O)N2CCCOC2CNC(=O)C(=O)NCCO)cc1 (configuration not stated),-1.1,5.3,.,-1.2,5.4,10.0*,6.8,9.4*
Cc1cccc(C)c1NC(=O)C1CCCN1S(=O)(=O)c1ccc(-c2ccc(=O)[nH]n2)s1 (configuration not stated),-0.6,17.0,1.2,-2.6,-5.6,-4.2,.,.
Cn1c(=O)c2cnc(-c3ccc(C(F)(F)F)cc3)nc2n(C)c1=O,2.0,3.7,1.0,-0.9,11.8,-1.2,.,.
COCCCNC(=O)Cn1nc(-c2ccccc2OC)ccc1=O,0.3,10.5,-2.1,2.2,8.2,10.3*,10.3,2.3
O=C1c2cccc(OCC(=O)N3CCCc4ccccc43)c2CCN1Cc1ccc(Br)cc1,1.6,6.7,3.3,-6.6,16.5,9.7*,10.5,11.8*
COc1cc(OC)c(OC)cc1/C=N/Nc1nc2ccccc2[nH]1,3.0,-3.2,-1.4,8.7,-26.4,-14.2,.,.
Cc1cccc(C)c1NC(=O)C1(C)CSCC(=O)N1CCc1ccc(O)cc1 (configuration not stated),-0.9,7.4,.,1.4,6.2,11.3*,-7.3,1.4
O=S(=O)(Nc1cccc(-n2cnnn2)c1)c1cccc(Cl)c1,1.0,5.5,-5.9,2.3,-0.6,3.0,.,.
OC(COc1ccc(OCc2ccccc2)cc1)CN1CCOCC1 (configuration not stated),-0.9,22.6,0.3,7.4,10.0,10.5*,5.9,4.4
COc1ccc(CNC(=O)[C@H](C)NC(=O)C2CCN(C(=O)[C@@H](N)CCSC)CC2)cc1,-1.3,1.0,-0.5,-1.3,-7.3,-0.5,.,.
O=C(Cn1c(-c2ccccc2)noc1=O)Nc1ccc(N2CCCCCC2)cc1,-1.1,2.6,0.2,-5.8,16.7,11.1*,23.9*,16.8*
CCOc1ccc(C(=O)NC(=S)N(Cc2ccccc2)Cc2ccccc2)cc1,0.7,9.1,-7.5,5.1,12.5,2.5,.,.
SMILES,MPTP inh,SKN-1 inh,NR3A LBD binder,MT1-MMP act inh,ADAM10 inh,ADAM17 inh,ADAM10 counter,ADAM17 confirm
CC(Sc1nnnn1C)C(=O)Nc1ccc2c(c1)OCCO2 (configuration not stated),-0.7,12.4,-1.7,0.7,0.2,-0.9,.,.
Cc1ccc(Cn2ccc(=O)c(OCc3c(Cl)cccc3Cl)c2C)cc1,2.5,-12.2,4.7,-11.5,17.4,10.5*,15.3,10.2*
COc1ccccc1N1CCN(c2nc(N)c(C#N)c(CC#N)c2C#N)CC1,1.3,-11.0,-3.4,-1.6,11.6,20.1*,10.2,10.6*
Fc1cccc(CCN2C(=S)NC[C@@H]2CC2CCCCC2)c1,-0.4,-10.0,2.6,-0.5,10.5,10.8*,19.2,6.9
OC(CN1CCN(c2ncc(C(F)(F)F)cc2Cl)CC1)c1ccccc1 (configuration not stated),-0.1,-5.2,-1.3,9.9,2.5,10.0*,-6.7,-2.6
Cc1cccc(NS(=O)(=O)c2ccc3c(c2)Cc2cc(S(=O)(=O)Nc4cccc(C)c4C)ccc2-3)c1C,3.3,4.3,13.1*,-12.6,18.4,10.6*,13.1,10.3*
COc1ccc(NC(=O)CC(C)CC(=O)NCc2ccc(F)cc2)c(OC)c1 (configuration not stated),-0.4,8.5,-3.7,-5.8,-5.9,-2.3,.,.
CCc1cc(-c2nnn(CCC3COCCO3)c2CC)ccc1-c1cn(CCc2c[nH]c3ccccc23)nn1 (configuration not stated),0.5,15.0,.,-3.4,-0.7,8.6*,15.3,9.4*
O=C(Nc1cccc(S(=O)(=O)Nc2ccccc2Cl)c1)c1ccc(N2CCCC2)c([N+](=O)[O-])c1,9.9,-4.1,10.8*,1.5,18.4,11.2*,40.8*,23.8*
CC(=O)c1ccc(-n2c(-c3cc(-c4ccsc4)n[nH]3)n[nH]c2=S)cc1,-2.9,-16.5,-0.7,1.1,7.5,-1.3,.,.
